Laboratory results taken from BindingDB's records for doi:10.1021/jm00077a002 (Merck Research Laboratories, 1994).

Columns and labels:
[1] = target: T1, Oxytocin receptor (Rattus norvegicus, UniProt P70536); assay: ChEBML_145031
T1 sequence (P70536 whole entry): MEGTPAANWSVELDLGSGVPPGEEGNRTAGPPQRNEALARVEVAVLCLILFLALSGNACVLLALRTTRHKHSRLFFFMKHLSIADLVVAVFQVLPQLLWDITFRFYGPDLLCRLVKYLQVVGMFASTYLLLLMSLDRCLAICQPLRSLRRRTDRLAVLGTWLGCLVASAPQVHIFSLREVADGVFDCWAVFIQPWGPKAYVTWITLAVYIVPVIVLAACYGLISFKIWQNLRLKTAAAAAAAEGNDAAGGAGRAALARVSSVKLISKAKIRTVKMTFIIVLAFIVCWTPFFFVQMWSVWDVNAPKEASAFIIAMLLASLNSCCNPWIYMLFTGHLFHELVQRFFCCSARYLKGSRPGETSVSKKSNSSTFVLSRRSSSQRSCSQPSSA
Source text: Tested against rat uterine OT receptor

[2] = target: T2, Vasopressin V1a/V1b receptor (Rattus norvegicus, UniProt P30560+P48974); assay: ChEBML_211079
Source text: (§1) Inhibition of radioligand [3H]AVP binding to the vasopressin V1 receptor in rat liver tissue

[3] = target: T1, Oxytocin receptor; assay: Inhibition of radioligand [3H]oxytocin binding at the oxytocin (OT) receptor in rat uterine tissue
Procedure, shortened: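 Uteri taken from rats given diethylstilbestrol dipropionate (0.3 mg/kg ip, 18–24 h before), crude membranes. 1 nM [3H]OT (30–60 Ci/mmol), equilibrium 60 min at 22 °C in 50 mM Tris-HCl, 5 mM MgCl2, 0.1% BSA, pH 7.4. Nonspecific binding with 1 mM unlabeled OT. Filtered on glass fiber. Initial single-concentration screen, then IC50 from seven concentrations by linear regression.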

[4] = target: T2, Vasopressin V1a/V1b receptor; assay: as §1
Procedure, shortened: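 Crude membranes from male rat liver (V1 sites) competed with 1 nM [3H]AVP (80–90 Ci/mmol). Equilibrium 30 min, 30 °C, buffer 100 mM Tris-HCl, 5 mM MgCl2, 0.1% BSA, 50 μM PMSF, 50 μg/mL bacitracin, pH 8.0. 10 μM unlabeled AVP for nonspecific binding. Filtration through glass-fiber filters. IC50 from linear regression over seven concentrations.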

[5] = target: Vasopressin V2 receptor (Rattus norvegicus, UniProt Q00788); assay: Inhibition of radioligand [3H]-AVP binding to the vasopressin V2 receptor in rat kidney tissue
Procedure, shortened: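 [3H]AVP (80–90 Ci/mmol) at 2 nM competed on crude membranes from male rat kidney medulla (V2 sites). Equilibrium 30 min at 30 °C in 100 mM Tris-HCl, 5 mM MgCl2, 0.1% BSA, 50 μM PMSF, 50 μg/mL bacitracin, pH 8.0. Nonspecific binding with 10 μM unlabeled AVP. Glass-fiber filtration. IC50 by linear regression of % inhibition vs log concentration, seven concentrations.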

T2 sequence (P30560 whole entry): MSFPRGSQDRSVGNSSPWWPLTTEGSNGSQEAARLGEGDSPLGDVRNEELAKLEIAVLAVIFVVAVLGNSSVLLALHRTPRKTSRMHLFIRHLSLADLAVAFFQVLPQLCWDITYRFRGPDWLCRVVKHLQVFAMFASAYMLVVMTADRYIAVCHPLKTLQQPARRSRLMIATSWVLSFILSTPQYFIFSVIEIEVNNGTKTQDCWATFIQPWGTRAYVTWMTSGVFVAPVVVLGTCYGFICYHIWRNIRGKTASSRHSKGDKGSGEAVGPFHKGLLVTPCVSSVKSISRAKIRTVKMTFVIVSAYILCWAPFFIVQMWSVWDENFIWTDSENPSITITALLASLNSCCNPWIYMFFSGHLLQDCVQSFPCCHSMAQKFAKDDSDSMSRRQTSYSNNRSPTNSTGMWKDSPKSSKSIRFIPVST
T2 sequence (P48974 whole entry): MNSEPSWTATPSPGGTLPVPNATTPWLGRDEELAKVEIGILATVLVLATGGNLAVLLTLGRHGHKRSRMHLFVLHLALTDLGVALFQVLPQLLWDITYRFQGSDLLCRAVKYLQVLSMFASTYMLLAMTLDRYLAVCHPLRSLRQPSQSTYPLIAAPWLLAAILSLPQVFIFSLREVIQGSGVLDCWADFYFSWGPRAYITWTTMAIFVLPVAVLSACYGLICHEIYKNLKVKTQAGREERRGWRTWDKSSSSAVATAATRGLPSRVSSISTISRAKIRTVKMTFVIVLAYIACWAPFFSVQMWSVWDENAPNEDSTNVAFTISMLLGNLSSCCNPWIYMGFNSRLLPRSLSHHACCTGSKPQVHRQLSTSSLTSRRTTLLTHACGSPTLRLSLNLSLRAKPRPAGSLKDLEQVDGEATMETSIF
Sequence of Vasopressin V2 receptor (Q00788 whole entry): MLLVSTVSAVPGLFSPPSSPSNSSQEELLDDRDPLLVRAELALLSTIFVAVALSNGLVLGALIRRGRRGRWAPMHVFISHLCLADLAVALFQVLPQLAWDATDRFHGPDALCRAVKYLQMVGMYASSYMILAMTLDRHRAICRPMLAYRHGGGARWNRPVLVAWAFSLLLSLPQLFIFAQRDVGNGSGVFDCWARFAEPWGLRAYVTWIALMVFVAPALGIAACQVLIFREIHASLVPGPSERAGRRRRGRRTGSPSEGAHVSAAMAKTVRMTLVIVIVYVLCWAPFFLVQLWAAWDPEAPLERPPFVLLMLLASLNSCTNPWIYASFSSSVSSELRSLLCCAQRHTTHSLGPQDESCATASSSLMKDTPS

Structure (SMILES): CC1(C)[C@@H]2CC[C@@]1(CS(=O)(=O)N1CCC3(CCc4ccccc43)CC1)[C@@H](n1c(O)c(Cc3cnc[nH]3)[nH]c1=O)C2 [3-[7,7-dimethyl-1-spiro[2,3-dihydro-1H-indene-1,4'-(hexahydropyridine)]-1-ylsulfonylmethyl-(1S,2S,4R)-bicyclo[2.2.1]hept-2-yl]-5-(1H-4-imidazolylmethyl)tetrahydro-1H-2,4-imidazoledione]
- IC50 [1]: 13 nM
- IC50 [2]: 420 nM
- IC50 [3]: 13 nM
- IC50 [4]: 420 nM
- IC50 [5]: 1500 nM
